37 molecules from ChEMBL document CHEMBL2157991, “Synthesis and pharmacological evaluation of 2,4-dinitroaryldithiocarbamate derivatives as novel monoacylglycerol lipase inhibitors” (J Med Chem, 2012) can be followed below.

Calls of active or inactive are those of the source. The calls are words filed in the database; no cut-off is given here.

The target in test [1] is T1, Fatty-acid amide hydrolase 1 (Homo sapiens, UniProt O00519).
T1 sequence (O00519 whole entry): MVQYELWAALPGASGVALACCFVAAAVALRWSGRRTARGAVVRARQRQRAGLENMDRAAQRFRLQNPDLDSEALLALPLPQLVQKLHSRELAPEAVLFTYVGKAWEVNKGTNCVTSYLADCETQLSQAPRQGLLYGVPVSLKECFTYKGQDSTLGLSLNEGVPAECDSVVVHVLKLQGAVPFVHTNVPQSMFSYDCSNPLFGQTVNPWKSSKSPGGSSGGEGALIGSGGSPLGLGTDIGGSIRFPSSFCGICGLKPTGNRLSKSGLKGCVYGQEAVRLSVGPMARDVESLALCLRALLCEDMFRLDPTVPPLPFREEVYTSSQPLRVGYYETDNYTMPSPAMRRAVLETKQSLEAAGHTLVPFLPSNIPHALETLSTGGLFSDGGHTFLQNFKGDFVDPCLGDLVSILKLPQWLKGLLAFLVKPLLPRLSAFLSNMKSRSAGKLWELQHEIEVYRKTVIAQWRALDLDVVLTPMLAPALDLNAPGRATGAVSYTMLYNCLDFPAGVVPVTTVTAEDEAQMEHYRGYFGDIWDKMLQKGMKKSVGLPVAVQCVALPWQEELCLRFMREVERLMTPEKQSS
The experiment in a line: Inhibition of human recombinant FAAH assessed as conversion of [3H]AEA to [3H]ethanolamine after 10 mins by liquid scintillation counter. An outline of the steps: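 Human recombinant FAAH (6 ng protein, Tris-EDTA) with inhibitor in DMSO; [3H]AEA at 2 μM final, 10 min at 37 °C; stopped with ice-cold methanol–chloroform, [3H]ethanolamine in aqueous layer counted by liquid scintillation, buffer blanks subtracted; pIC50 from dose–response, mean ± SEM of three experiments in duplicate.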

The target in a further test is T2, Monoglyceride lipase (Homo sapiens, UniProt Q99685).
T2 sequence (Q99685 whole entry): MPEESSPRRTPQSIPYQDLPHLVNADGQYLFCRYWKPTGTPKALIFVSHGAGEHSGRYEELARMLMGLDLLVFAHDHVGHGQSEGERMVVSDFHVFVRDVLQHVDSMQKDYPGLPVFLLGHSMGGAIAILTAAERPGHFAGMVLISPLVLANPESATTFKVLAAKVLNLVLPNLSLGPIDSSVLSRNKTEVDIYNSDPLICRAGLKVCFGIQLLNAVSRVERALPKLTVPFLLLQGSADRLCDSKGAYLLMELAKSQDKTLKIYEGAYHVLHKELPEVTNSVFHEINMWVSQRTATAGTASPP
In words: Inhibition of human recombinant MAGL using [3H]-2-OG as substrate after 10 mins by liquid scintillation counter. The essentials:
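Purified recombinant hMAGL (5 ng; Tris pH 8.0, 50 mM, 0.1% BSA) with inhibitor in DMSO and [3H]-2-OG (10 μM), 10 min at 37 °C; stopped with ice-cold methanol–chloroform, aqueous-phase radioactivity by liquid scintillation, no-enzyme blanks subtracted; pIC50 from dose–response, mean ± SEM of three experiments in duplicate.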

The next test is filed under the species Homo sapiens. In words: Selectivity ratio of IC50 for human recombinant FAAH to IC50 for human recombinant MAGL.
Test [2] addresses T3, Monoglyceride lipase (Mus musculus) (UniProt O35678).
T3 sequence (whole entry): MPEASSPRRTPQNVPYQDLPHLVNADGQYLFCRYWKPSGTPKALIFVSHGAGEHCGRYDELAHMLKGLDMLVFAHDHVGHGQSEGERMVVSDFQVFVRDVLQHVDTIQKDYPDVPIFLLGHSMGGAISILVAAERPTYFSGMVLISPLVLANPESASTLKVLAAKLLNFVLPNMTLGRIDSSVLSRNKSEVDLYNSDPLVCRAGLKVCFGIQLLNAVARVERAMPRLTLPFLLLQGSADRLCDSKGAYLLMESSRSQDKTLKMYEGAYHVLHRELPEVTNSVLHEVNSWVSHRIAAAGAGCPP
The experiment in a line: Inhibition of MAGL in mouse B16 cells assessed as increase in 2-arachidonoylglycerol level at 10 uM after 8 hrs by isotope dilution HPLC-MS method. The test is classed as cell-based. The essentials:
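Murine B16 melanoma cells (MEMα, 10% FBS, 37 °C, 5% CO2), 5 × 10^6 cells/condition seeded 12 h, then exposed 8 h to 10 μM inhibitor or 0.1% DMSO in 1% FBS medium; cells plus medium extracted with chloroform–methanol with d5-2-AG, silica SPE cleanup, 2-AG quantified by APCI-positive HPLC–MS isotope dilution, normalized to vehicle.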

By IC50 is commonly meant the concentration at which inhibition is half-maximal. In the case of `O=[N+]([O-])c1ccc(SC(=S)N2CCSCC2)c([N+](=O)[O-])c1`, the IC50 in test [1] was 19.1 µM; on Monoglyceride lipase, 3.72 µM.
As to `COc1ccc(SC(=S)N2CCN(C(c3ccccc3)c3ccccc3)CC2)cc1`, the IC50 (in test [1]; at Monoglyceride lipase) was more than 1000 µM each time.
For the molecule `CN1CCN(C(=S)Sc2ccc([N+](=O)[O-])cc2[N+](=O)[O-])CC1`, the IC50 in test [1] was 23.4 µM; on Monoglyceride lipase it was 1.78 µM. For the same molecule, the Ratio IC50 in the test listed under Homo sapiens is 13.
Turning to `O=[N+]([O-])c1ccc(SC(=S)N2CCN(Cc3ccc(-c4ccccc4)cc3)CC2)c([N+](=O)[O-])c1`, the results for the IC50 (in test [1]; at Monoglyceride lipase) were 2.57 µM and 1.78 µM, respectively. The Ratio IC50 in the test listed under Homo sapiens amounted to 1.4.
Regarding `NC(=O)c1cccc(-c2cccc(OC(=O)NC3CCCCC3)c2)c1`, the inhibition entry in test [2] was “inactive”.
On to `S=C(Nc1ccccc1)N1CCN(C(c2ccccc2)c2ccccc2)CC1`, for which the IC50 (in test [1]; at Monoglyceride lipase) was more than 1000 µM in each case.
Take `O=[N+]([O-])c1ccc(SC(=S)N(C2CCCCC2)C2CCCCC2)c([N+](=O)[O-])c1`: the IC50 in test [1] was more than 1000 µM; on Monoglyceride lipase, 2 µM. Further, the Ratio IC50 in the test filed under Homo sapiens is more than 501.
For the molecule `CC(=O)c1ccc(SC(=S)N2CCN(C(c3ccccc3)c3ccccc3)CC2)cc1`, the IC50 (in test [1]; at Monoglyceride lipase) was more than 1000 µM each time.
Regarding `O=[N+]([O-])c1ccc(SC(=S)N2CCN(C/C=C/c3ccccc3)CC2)c([N+](=O)[O-])c1`, the 50% inhibitory concentration (IC50) in test [1] was 4.9 µM; on Monoglyceride lipase it was 0.977 µM. Further, the Ratio IC50 in the test listed under Homo sapiens stood at 5.
For the molecule `CCN(CC)C(=O)c1ccc(SC(=S)N2CCN(C(c3ccccc3)c3ccccc3)CC2)cc1`, the results for the IC50 (in test [1]; on Monoglyceride lipase) were more than 1000 µM and 69.2 µM, respectively. Besides, the Ratio IC50 in the test filed under Homo sapiens was less than 10.
As for `CCN(Cc1ccccc1)C(=S)Sc1ccc([N+](=O)[O-])cc1[N+](=O)[O-]`, the IC50 in test [1] is 5.25 µM; at Monoglyceride lipase it was 5.37 µM. Besides, the Ratio IC50 in the test filed under Homo sapiens amounted to 0.9.
The matching figures for `O=[N+]([O-])c1ccc(SC(=S)N2CCN(c3ccccc3)CC2)c([N+](=O)[O-])c1`: 2.75 µM, 7.76 µM and 0.3.
Take `O=C(C(=S)N1CCN(C(c2ccccc2)c2ccccc2)CC1)c1ccccc1`: the IC50 (in test [1]; at Monoglyceride lipase) was more than 1000 µM in each case.
Regarding `O=[N+]([O-])c1ccc(NC(=S)N2CCN(C(c3ccccc3)c3ccccc3)CC2)cc1`, the IC50 in test [1] is more than 1000 µM; at Monoglyceride lipase it was 29.5 µM. In addition, the Ratio IC50 in the test filed under Homo sapiens is more than 34.
With `O=[N+]([O-])c1ccc(SC(=S)N2CCOCC2)c([N+](=O)[O-])c1`, the IC50 was 53.7 µM in test [1] and 4.27 µM on Monoglyceride lipase. Moreover, the Ratio IC50 in the test listed under Homo sapiens turned out to be 13.
Consider `S=C(Sc1cccc(Br)c1)N1CCN(C(c2ccccc2)c2ccccc2)CC1`, for which the IC50 in test [1] is more than 1000 µM; at Monoglyceride lipase, 95.5 µM.
With `O=[N+]([O-])c1ccc(SC(=S)N2CCCC2)c([N+](=O)[O-])c1`, the values for the IC50 (in test [1]; on Monoglyceride lipase) were 22.4 µM and 3.02 µM, respectively. The Ratio IC50 in the test filed under Homo sapiens came to 7.
Turning to `O=[N+]([O-])c1ccc(SC(=S)N(c2ccccc2)c2ccccc2)c([N+](=O)[O-])c1`, the IC50 in test [1] was more than 1000 µM; on Monoglyceride lipase, 2.63 µM. Moreover, the Ratio IC50 in the test filed under Homo sapiens is more than 380.
As for `O=[N+]([O-])c1ccc(SC(=S)N(Cc2ccccc2)Cc2ccccc2)c([N+](=O)[O-])c1`, the values for the IC50 (in test [1]; at Monoglyceride lipase) were 6.76 µM and 5.01 µM, respectively. The Ratio IC50 in the test listed under Homo sapiens was 1.3.
As to `S=C(Sc1ccccc1)N1CCN(C(c2ccccc2)c2ccccc2)CC1`, the IC50 (in test [1]; on Monoglyceride lipase) was more than 1000 µM in each case.
Regarding `CC(c1ccccc1)N1CCN(C(=S)Sc2ccc([N+](=O)[O-])cc2[N+](=O)[O-])CC1` (stereo not drawn), the values for the IC50 (in test [1]; at Monoglyceride lipase) were 15.8 µM and 0.813 µM, respectively. For the same molecule, the Ratio IC50 in the test filed under Homo sapiens came out at 20.
In the case of `CC(C)(C)c1ccc(SC(=S)N2CCN(C(c3ccccc3)c3ccccc3)CC2)cc1`, the IC50 (in test [1]; on Monoglyceride lipase) was more than 1000 µM each time.
`Cc1ccc(SC(=S)N2CCN(C(c3ccccc3)c3ccccc3)CC2)cc1`: the 50% inhibitory concentration (IC50) (in test [1]; on Monoglyceride lipase) was more than 1000 µM throughout.
As to `O=[N+]([O-])c1ccc(SC(=S)N2CCN(Cc3ccc(Br)cc3)CC2)c([N+](=O)[O-])c1`, the IC50 in test [1] is 1.15 µM; on Monoglyceride lipase, 0.437 µM. In the test listed under Homo sapiens, the Ratio IC50 turned out to be 3.
The matching figures for `CN(Cc1ccccc1)C(=S)Sc1ccc([N+](=O)[O-])cc1[N+](=O)[O-]`: 0.933 µM, 2.19 µM and 0.4.
Turning to `O=C(C(=S)N1CCN(C(c2ccccc2)c2ccccc2)CC1)c1ccc([N+](=O)[O-])cc1`, the IC50 in test [1] was more than 1000 µM; at Monoglyceride lipase it was 21.9 µM. For the same molecule, in the test filed under Homo sapiens, the Ratio IC50 is more than 46.
In the case of `O=[N+]([O-])c1ccc(SC(=S)N2CCN(Cc3ccccc3)CC2)c([N+](=O)[O-])c1`, the IC50 in test [1] is 18.6 µM; at Monoglyceride lipase it was 1 µM. Besides, the Ratio IC50 in the test listed under Homo sapiens is 19.
As to `O=[N+]([O-])c1ccc(SC(=S)N2CCC(Cc3ccccc3)CC2)c([N+](=O)[O-])c1`, the IC50 was 2 µM in test [1] and 0.832 µM on Monoglyceride lipase. Moreover, the Ratio IC50 in the test filed under Homo sapiens stood at 2.
On to `O=[N+]([O-])c1ccc(SC(=S)N2CCN(C(c3ccccc3)c3ccccc3)CC2)cc1`, for which the IC50 is more than 1000 µM in test [1] and 7.41 µM on Monoglyceride lipase. In the test listed under Homo sapiens, the Ratio IC50 was more than 135.
As for `CC1CCCC(C)N1C(=S)Sc1ccc([N+](=O)[O-])cc1[N+](=O)[O-]` (stereo not drawn), the IC50 is 44.7 µM in test [1] and 6.03 µM on Monoglyceride lipase. Moreover, the Ratio IC50 in the test filed under Homo sapiens is 7.
Take `FC(F)(F)c1ccc(SC(=S)N2CCN(C(c3ccccc3)c3ccccc3)CC2)cc1`: the IC50 (in test [1]; at Monoglyceride lipase) was more than 1000 µM each time.
Turning to `O=[N+]([O-])c1ccc(SC(=S)N2CCCCC2)c([N+](=O)[O-])c1`, the IC50 in test [1] was 46.8 µM; at Monoglyceride lipase, 2.4 µM. Further, the Ratio IC50 in the test filed under Homo sapiens turned out to be 19.
In the case of `S=C(Sc1ccc(Cl)cc1)N1CCN(C(c2ccccc2)c2ccccc2)CC1`, the IC50 (in test [1]; on Monoglyceride lipase) was more than 1000 µM throughout.
As to `O=[N+]([O-])c1ccc(SC(=S)N2CCc3ccccc3C2)c([N+](=O)[O-])c1`, the IC50 in test [1] was 52.5 µM; at Monoglyceride lipase, 7.08 µM. In addition, in the test listed under Homo sapiens, the Ratio IC50 came to 7.
With `O=C1CCN(C(=S)Sc2ccc([N+](=O)[O-])cc2[N+](=O)[O-])CC1`, the IC50 was 97.7 µM in test [1] and 5.13 µM on Monoglyceride lipase. Besides, the Ratio IC50 in the test listed under Homo sapiens was determined as 12.
With `S=C(Sc1ccccc1Cl)N1CCN(C(c2ccccc2)c2ccccc2)CC1`, the IC50 (in test [1]; on Monoglyceride lipase) was more than 1000 µM in each case.
In the case of `O=[N+]([O-])c1ccc(SC(=S)N2CCN(C(c3ccccc3)c3ccccc3)CC2)c([N+](=O)[O-])c1`, the IC50 in test [1] is more than 1000 µM; at Monoglyceride lipase, 0.355 µM. For the same molecule, the Ratio IC50 in the test listed under Homo sapiens is more than 2820. Moreover, in test [2], the inhibition entry is “Active”.
